# Hits are enriched below; roughly 1.8% of the tested compounds scored in any of these assays.
# CHRM5 agonist: human M5 muscarinic receptor agonists, primary screen, CHO-K1 cells, Fluo-8 calcium fluorescence | actives 0.19% (n = 360,000) | CHO-K1 hM5 cells; 0% DMSO wells, 100% maximal acetylcholine response | Muscarinic acetylcholine receptor M5 (Homo sapiens), P08912 | activation, % at 3 µM;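 active = activation above the run's mean over test compounds plus 3 SD, cut at about 23% in these data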;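 also: signal is peak over basal fluorescence ratio across the kinetic read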
# Target sequence (P08912 whole entry, looked up): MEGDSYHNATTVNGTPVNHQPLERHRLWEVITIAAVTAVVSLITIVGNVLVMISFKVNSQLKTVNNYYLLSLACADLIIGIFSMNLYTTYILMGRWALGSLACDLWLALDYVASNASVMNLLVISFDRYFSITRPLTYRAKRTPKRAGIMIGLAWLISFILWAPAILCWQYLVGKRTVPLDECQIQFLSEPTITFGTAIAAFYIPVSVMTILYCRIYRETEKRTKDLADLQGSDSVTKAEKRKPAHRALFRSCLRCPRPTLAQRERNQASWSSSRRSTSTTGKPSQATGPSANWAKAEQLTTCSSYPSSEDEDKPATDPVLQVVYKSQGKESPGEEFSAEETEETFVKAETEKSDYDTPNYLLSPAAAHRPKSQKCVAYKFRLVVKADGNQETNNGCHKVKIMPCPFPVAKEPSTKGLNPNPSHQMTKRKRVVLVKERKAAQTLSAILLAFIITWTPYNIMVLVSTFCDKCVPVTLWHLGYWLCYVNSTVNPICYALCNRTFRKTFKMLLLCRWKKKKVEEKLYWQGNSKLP
# CHRM5 antagonist: human M5 muscarinic receptor antagonists, primary screen, CHO cells, Fluo-8 calcium fluorescence; actives 0.59% (n = 360,000); CHO-hM5 cells, ACh EC80; Muscarinic acetylcholine receptor M5 (Homo sapiens), P08912; AID 624040, 2012; inhibition, % at 3 µM;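 active = inhibition above a per-plate cutoff, the mean of that plate's test compounds plus 3 SD, cut at about 27% in these data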;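 also: 0% = acetylcholine EC80 with DMSO and 100% = DMSO without agonist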
# M4 antag: human M4 muscarinic receptor antagonists, primary screen, CHO cells, Fluo-8 calcium fluorescence; AID 624125, 2012; Muscarinic acetylcholine receptor M4 (Homo sapiens), P08173; CHO-hM4 cells, ACh EC80; inhibition, % at 3 µM; actives 0.73% (n = 360,000);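 active = inhibition above its plate's cutoff, the mean inhibition of sample wells plus 3 SD, cut at about 27% in these data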;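 also: 0% = acetylcholine EC80 with DMSO and 100% = DMSO without agonist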
# M4 ag: human M4 muscarinic receptor agonists, primary screen, CHO-K1 cells, Fluo-8 calcium fluorescence. Muscarinic acetylcholine receptor M4 (Homo sapiens), P08173. activation, % at 3 µM. CHO-K1 hM4/Gqi5; vehicle 0%, full acetylcholine response 100%. AID 624127, 2012. actives 0.14% (n = 360,000);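 active = activation above the run mean over all test wells plus 3 SD, cut at about 32% in these data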;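 also: peak over basal fluorescence ratio per well then scaled between controls; 0% = DMSO wells and 100% = acetylcholine at EC100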
# M5 PAM: human M5 muscarinic receptor positive allosteric modulators, primary screen, CHO-K1 cells, Fluo-8 calcium fluorescence | CHO-K1 hM5, ACh EC20 PAM; 0% = ACh EC20, 100% = ACh EC100 | activation, % at 3 µM | actives 0.3% (n = 360,000);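 active = activation above the run cutoff, the mean activation of all test compounds plus 3 SD, cut at about 18% in these data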
#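 System: CHO-K1 cell line with stable human muscarinic M5 receptor expression | Also added: EC20 acetylcholine as agonist stimulus | Compound: One concentration, 3 µM final (nominal) | Timing: Fluo-8 loading 80 min at 37 °C plus 30 min room temperature | Measured by: Fluo-8 calcium dye fluorescence, kinetic read | Read-out basis: % activation, ACh-normalized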
# CHRM4 PAM: human M4 muscarinic receptor positive allosteric modulators, primary screen, CHO-K1 cells, Fluo-8 calcium fluorescence; Muscarinic acetylcholine receptor M4 (Homo sapiens), P08173; CHO-K1 hM4/Gqi5, ACh EC20; 0% = ACh EC20, 100% = maximal ACh; activation, % at 3 µM; actives 0.4% (n = 360,000);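 active = activation above its plate's cutoff, the mean activation of sample wells plus 3 SD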
# An asterisk follows results filed as active.
SMILES,CHRM5 agonist,CHRM5 antagonist,M4 antag,M4 ag,M5 PAM,CHRM4 PAM
C=CCN1C(=O)C(C)(C)N(C(=O)c2cccc([N+](=O)[O-])c2)c2ccccc21,-9.2,1.3,7.5,0.0,0.1,-8.5
CCN1CCC(CN2CCNC2=S)CC1,-1.5,-6.2,-0.8,-0.2,3.5,-0.2
CC(=O)[C@@]1(O)CCC2C3C=CC4=CC(=O)CC[C@]4(C)C3CC[C@@]21C (some centres undefined),0.8,2.2,3.5,1.9,1.4,7.4
COc1ccc(C2/C(=C(/O)c3ccc(S(=O)(=O)N4CCOCC4)cc3)C(=O)C(=O)N2CCN2CCOCC2)cc1 (centres undefined),-1.2,-2.1,-3.7,1.9,0.7,6.1
CN(C)c1ccc(CNC(=O)CN(C)S(=O)(=O)c2ccc3c(c2)c(=O)n(C)c(=O)n3C)cc1,-4.0,-12.6,-0.2,0.7,9.7,16.7*
CCOC(=O)C1CCN(C(=O)c2ccco2)CC1,0.1,4.0,-4.6,0.8,0.3,17.9
O=C(NNc1ccccc1Br)C(O)(c1cccc(C(F)(F)F)c1)c1cccc(C(F)(F)F)c1,-4.1,29.4*,10.7,3.8,-17.7,-16.5
COc1ccccc1CNc1nc(NCc2ccc3occc3c2)c2sccc2n1,2.3,43.2*,21.6,12.2,-18.1,-9.3
O=C(CNC(=O)C1CCCCC1)OCC(=O)c1ccc(Br)cc1,-2.1,4.2,1.6,4.0,-1.9,8.1
O=C(NNc1c([N+](=O)[O-])cc(C(F)(F)F)cc1[N+](=O)[O-])c1ccco1,7.4,23.7,5.8,13.1,-12.9,-2.5
CC(=O)N1CCN(S(=O)(=O)c2cccc(C(=O)Nc3ccccc3N3CCCCC3)c2)CC1,-0.3,4.1,2.0,-0.6,-1.4,9.9
O=C(CNS(=O)(=O)c1ccc(F)cc1)N1CCN(c2ccccc2)CC1,1.9,6.2,27.1*,2.3,-3.9,2.3
O=[N+]([O-])c1ccc(N/N=C/c2c[nH]c3ccccc23)cc1,3.0,28.0*,20.6,17.5,-18.4,-9.5
CS(=O)(=O)c1ccc(NS(=O)(=O)c2ccc(Cl)c(C(=O)NCc3ccco3)c2)cc1,1.3,-1.0,-38.8,0.3,-2.5,23.5*
CC(C)CNC(=O)C1(C)CCCN1C(=O)Cc1cccc2ccccc12 (centres undefined),0.5,4.3,-4.8,0.5,-0.4,3.7
COc1ccccc1OCCCCN1CCN(C(c2ccccc2)c2ccccc2)CC1,-6.7,22.1,62.9*,0.6,-20.3,-37.6
O=C(NCc1cccnc1)/C(=C/c1ccc(-c2ccc(Cl)cc2)o1)S(=O)(=O)c1ccccc1,2.7,-0.7,27.6*,8.7,-2.6,-19.7
CCc1cc(C(=O)Nc2cc(S(=O)(=O)N3CCOCC3)ccc2N2CCN(CC)CC2)sc1C,1.4,-0.9,5.0,2.0,2.8,-0.8
COc1cccc(NC(=O)CN(C)C(=O)Cn2cnc3ccccc3c2=O)c1,-7.7,99.6*,-9.9,1.0,-32.8,11.3
COc1ccc(C(=O)N/N=C/c2cc(Br)ccc2O)cc1OC,-2.0,-4.3,-5.0,7.9,2.9,6.2
COC1=CC(=O)OC(c2ccc(C#N)cc2)C1 (centres undefined),0.3,0.4,0.3,2.0,-2.2,-1.7
CN1C(=O)/C(=C/c2ccc(C(F)(F)F)cc2)Sc2ccc(C(=O)N3CCN(c4ccccn4)CC3)cc21,-4.6,37.0*,-25.1,4.9,-12.4,5.5
O=C(Cn1cnc2c(nnn2-c2cccc(Cl)c2)c1=O)NCc1ccccc1,-0.3,-2.0,3.8,0.4,4.2,-3.3
Cc1ccc(NC(=O)CN2C(=O)NC3(CCCc4ccccc43)C2=O)cc1S(=O)(=O)N1CCOCC1 (centres undefined),-9.2,99.7*,-6.3,20.1,-20.0,-10.2
COCCN1Cc2cccc(C(=O)Nc3cc(C)cc(C)c3)c2C1=O,-6.9,-0.6,-0.4,1.3,-1.2,-2.4
SMILES,CHRM5 agonist,CHRM5 antagonist,M4 antag,M4 ag,M5 PAM,CHRM4 PAM
O=C(Nc1ccccc1)Nc1ccc(Br)cc1F,0.5,28.0*,54.1*,7.1,-19.0,-28.2
CC1CCN(C(=O)c2cccc(S(=O)(=O)N3CCCCC3)c2)CC1,2.4,-4.7,-11.3,2.6,-3.9,8.7
O=C(O)c1ccc(CNCc2ccccc2Cl)cc1,-2.5,-7.4,-9.8,0.2,6.7,20.7
COCCNC(=O)C(c1ccc(C)o1)N(Cc1ccc(F)cc1)C(=O)Cn1nnc2ccccc21 (centres undefined),-5.1,1.4,-8.3,1.6,22.5*,0.6
COC(=O)C1=C(CS(=O)(=O)c2cc(Cl)ccc2OC)NC(=O)NC1c1ccc(O)c(OC)c1 (centres undefined),-3.0,9.9,5.2,-0.6,-0.5,6.5
Cc1ccc(C2(c3ccccc3)NC(=O)N(CC(=O)NCc3ccco3)C2=O)cc1C (centres undefined),-9.7,-10.6,-1.2,-0.7,18.1*,-2.7
COc1ccc(N(Cc2nnc3n2CCCCC3)C(=O)Nc2ccccc2)cc1,1.6,6.2,2.2,0.6,3.1,0.8
C/C(CC1CC(C)(C)OC1=O)=N\NC(N)=S (centres undefined),1.5,-8.3,-1.6,0.3,15.0,6.7
O=C(O)c1ccccc1COc1ccccc1Cl,0.3,5.1,-0.9,-0.4,1.1,0.2
CCN1CCN(CCC(=O)Nc2ccc(Br)c(C)c2)CC1,-6.3,-13.0,-18.5,4.7,20.0*,-0.2
CC12CCC(=O)C=C1CCC1C2C(O)CC2(C)C1CCC2(O)C(=O)COC(=O)CCC1CCCC1 (centres undefined),-3.0,13.2,21.5,10.2,-15.5,-16.7
CCCC(=O)N1CCN(c2nc3ccc(CC)cc3s2)CC1,-1.0,-7.1,-0.3,5.3,1.2,14.8
Cc1ccc(N(C)S(=O)(=O)c2cccc(C(=O)OCC(=O)c3c(N)n(C)c(=O)n(C)c3=O)c2)cc1,2.8,14.0,29.6*,22.2,-33.1,-11.2
COc1ccc(NC(=O)CSc2nnnn2C)c([N+](=O)[O-])c1,-3.1,31.8*,8.7,1.2,-7.8,8.7
COc1cc(OC)cc(C(=O)N[C@H](C(=O)Nc2c(C)n(C)n(-c3ccccc3)c2=O)C(C)C)c1,-0.6,1.7,0.8,1.4,-0.8,4.2
CCN1CCN(c2ccc(NC(=O)c3ccccc3F)cc2Cl)CC1,-17.7,11.9,16.4,-0.1,-25.8,-13.1

# From PubChem
